Reference: ChEMBL document CHEMBL3044914, “Synthesis of novel 12-aryl-8,9,10,12-tetrahydrobenzo[a]xanthene-11-thiones and evaluation of their biocidal effects” (2012)
≈ marks a conversion by molar mass, not a printed value.

Experiments:
[1] = system: Macrophomina phaseolina; assay: Antifungal activity against Rhizoctonia bataticola by food poison technique; type: functional; conditions: read-out: ED50 (the source's name)
[2] = system: Alternaria porri; assay: Antifungal activity against Alternaria porri by food poison technique; type: functional; conditions: read-out: ED50 (the source's name)
[3] = system: Spodoptera litura; assay: Insecticidal activity against Spodoptera litura third-instar larvae fed on 0.1% compound pre-treated castor leaves assessed as mortality after 24 hr post compound treatment by feeding method; type: functional
Method in brief: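 Castor leaf was dipped for 2 s in a 0.1% solution, air-dried and placed on moist filter paper in 9 cm Petri plates. Third-instar larvae aged 7 ± 1 day were prestarved 4 h and released singly into each plate. There were thirty replications per treatment, with a solvent control. Mortality was scored at 24 h.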

[4] = Inhibition of soil urease assessed as urea-N level at 1% compound level measured after 9 hr; conditions: concentration not given here
Method in brief: (§1)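 Soil from cultivated institute farm fields, 50 g air-dried per beaker, moisture kept daily with distilled water. Compound in acetone added at 1% of applied urea-N (0.1 mg); urea-alone control; completely randomized design, three replicates. 5 g samples taken at 9 and 27 h, extracted with 1 M sodium sulfate containing phenyl mercuric acetate to stop hydrolysis; urea-N estimated.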

[5] = system: Spodoptera litura; assay: Insecticidal activity against Spodoptera litura third-instar larvae exposed to 0.1% compound on ventral side of larvae assessed as mortality after 24 hr post compound treatment by contact method; type: functional
Method in brief: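 Topical treatment of third-instar larvae aged 7 ± 1 day. Each treatment was run in triplicate with solvent as control. Mortality was recorded after 24 h.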

[6] = system: Spodoptera litura; assay: Insect growth regulatory activity against Spodoptera litura third-instar larvae assessed as abnormal or dead larva level at 0.1% measured after 24 hr post compound treatment by leaf-dip method; type: functional
Method in brief: (§2)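 Third-instar larvae were reared on artificial diet, newly moulted and pre-weighed at 30–40 mg. The 0.1% solution was a stock, applied at different concentrations. Leaves on moistened filter paper in Petri dishes were sprayed with the test solution and dried. Ten larvae were placed per dish, in triplicate, with carrier-solvent controls. Larval weight, mortality, pupation, deformed pupae, intermediates, adult emergence and deformed adults were recorded after 24 h.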

[7] = Inhibition of soil urease assessed as urea-N level at 1% compound level measured after 27 hr; conditions: concentration not given here; method in brief: as §1
[8] = system: Spodoptera litura; assay: Insect growth regulatory activity against Spodoptera litura third-instar larvae assessed as abnormal pupa or dead pupa level at 0.1% measured after 24 hr post compound treatment by leaf-dip method; type: functional; method in brief: as §2
[9] = system: Athelia rolfsii; assay: Antifungal activity against Athelia rolfsii by food poison technique; type: functional; conditions: Agroathelia rolfsii; read-out: ED50 (the source's name)
[10] = system: Spodoptera litura; assay: Insect growth regulatory activity against Spodoptera litura third-instar larvae assessed as normal adult level at 0.1% measured after 24 hr post compound treatment by leaf-dip method; type: functional
[11] = system: Spodoptera litura; assay: Insect growth regulatory activity against Spodoptera litura third-instar larvae assessed as mortality at 0.1% measured after 24 hr post compound treatment by leaf-dip method; type: functional; method in brief: as §2
[12] = system: Fusarium oxysporum; assay: Antifungal activity against Fusarium oxysporum by food poison technique; type: functional; conditions: read-out: ED50 (the source's name)
[13] = system: Spodoptera litura; assay: Insect growth regulatory activity against Spodoptera litura third-instar larvae assessed as growth inhibition index at 0.1% measured after 24 hr post compound treatment by leaf-dip method; type: functional

In the case of `CC1(C)CC(=S)C2=C(C1)Oc1ccc3ccccc3c1C2c1ccc2ccccc2c1` (centres undefined), the EC50 [1] is reported as 244 µg/mL (≈ 580 µM), the EC50 [2] is reported as 165 µg/mL (≈ 393 µM) and the mortality [3] is reported as 80%. The inhibition [4] was 1%, the mortality [5] was 0% and the Activity [6] was 20%. The inhibition [7] was 3%, the Activity [8] was 10% and the EC50 [9] was 199 µg/mL (≈ 473 µM). The Activity [10] was 70%, the mortality [11] was 0% and the EC50 [12] was 189 µg/mL (≈ 448 µM). The “growth inhibition (GI)” value [13] was 30%.
For `CC1(C)CC(=S)C2=C(C1)Oc1ccc3ccccc3c1C2c1ccccc1` (centres undefined), the EC50 [1] was 570 µg/mL (≈ 1540 µM), the EC50 [2] was 336 µg/mL (≈ 906 µM) and the mortality [3] was 20%. For the same compound, the inhibition [4] was 5%, the mortality [5] was 20% and the Activity [6] was 0%. It also gave an inhibition [7] of 5%, an Activity [8] of 15% and an EC50 [9] of 525 µg/mL (≈ 1420 µM). It also gave an Activity [10] of 35%, a mortality [11] of 50% and an EC50 [12] of 326 µg/mL (≈ 879 µM). The “growth inhibition (GI)” value [13] was 75%.
For `S=C1CCCC2=C1C(c1ccccc1Br)c1c(ccc3ccccc13)O2` (centres undefined), the EC50 [1] was 286 µg/mL (≈ 678 µM), the EC50 [2] was 136 µg/mL (≈ 322 µM) and the mortality [3] was 90%. For the same compound, the inhibition [4] was 1%, the mortality [5] was 50% and the Activity [6] was 20%. It also gave an inhibition [7] of -2%, an Activity [8] of 5% and an EC50 [9] of 225 µg/mL (≈ 535 µM). The Activity [10] was 75%, the mortality [11] was 0% and the EC50 [12] was 148 µg/mL (≈ 352 µM). The “growth inhibition (GI)” value [13] was 25%.
`CCCCC(O)(Cn1cncn1)c1ccc(Cl)cc1Cl` (centres undefined) [HEXACONAZOLE] showed an EC50 [1] of 334 µg/mL (≈ 1060 µM), an EC50 [2] of 25.5 µg/mL (≈ 81.3 µM) and an EC50 [9] of 13 µg/mL (≈ 41.2 µM). It also gave an EC50 [12] of 20.6 µg/mL (≈ 65.4 µM).
With `COc1cc(C2C3=C(CC(C)(C)CC3=S)Oc3ccc4ccccc4c32)ccc1O` (centres undefined) the EC50 [1] was 567 µg/mL (≈ 1360 µM), the EC50 [2] was 433 µg/mL (≈ 1040 µM) and the mortality [3] was 10%. The inhibition [4] was -6%, the mortality [5] was 0% and the Activity [6] was 0%. The inhibition [7] was 12%, the Activity [8] was 20% and the EC50 [9] was 670 µg/mL (≈ 1610 µM). For the same compound, the Activity [10] was 70%, the mortality [11] was 10% and the EC50 [12] was 438 µg/mL (≈ 1050 µM). The “growth inhibition (GI)” value [13] was 30%.
For `CC1(C)CC(=S)C2=C(C1)Oc1ccc3ccccc3c1C2c1ccc(Cl)cc1` (centres undefined), the EC50 [1] was 334 µg/mL (≈ 825 µM), the EC50 [2] was 311 µg/mL (≈ 767 µM) and the mortality [3] was 40%. It also gave an inhibition [4] of 35%, a mortality [5] of 30% and an Activity [6] of 10%. The inhibition [7] was 18%, the Activity [8] was 20% and the EC50 [9] was 280 µg/mL (≈ 692 µM). For the same compound, the Activity [10] was 30%, the mortality [11] was 40% and the EC50 [12] was 245 µg/mL (≈ 606 µM). The “growth inhibition (GI)” value [13] was 70%.
In the case of `Cc1ccc(C2C3=C(CC(C)(C)CC3=S)Oc3ccc4ccccc4c32)cc1` (centres undefined), the EC50 [1] is reported as 489 µg/mL (≈ 1270 µM), the EC50 [2] is reported as 385 µg/mL (≈ 1000 µM) and the mortality [3] is reported as 20%. The inhibition [4] was 33%, the mortality [5] was 10% and the Activity [6] was 10%. It also gave an inhibition [7] of 12%, an Activity [8] of 10% and an EC50 [9] of 321 µg/mL (≈ 834 µM). For the same compound, the Activity [10] was 50%, the mortality [11] was 30% and the EC50 [12] was 410 µg/mL (≈ 1070 µM). The “growth inhibition (GI)” value [13] was 50%.
For `CC1(C)CC(=S)C2=C(C1)Oc1ccc3ccccc3c1C2c1cccs1` (centres undefined), the EC50 [1] was 590 µg/mL (≈ 1570 µM), the EC50 [2] was 456 µg/mL (≈ 1210 µM) and the mortality [3] was 10%. It also gave an inhibition [4] of 4%, a mortality [5] of 0% and an Activity [6] of 0%. For the same compound, the inhibition [7] was -8%, the Activity [8] was 20% and the EC50 [9] was 457 µg/mL (≈ 1210 µM). For the same compound, the Activity [10] was 65%, the mortality [11] was 15% and the EC50 [12] was 375 µg/mL (≈ 997 µM). For the same compound, the “growth inhibition (GI)” value [13] was 35%.
In the case of `CC1(C)C(C=C(Cl)Cl)C1C(=O)OC(C#N)c1cccc(Oc2ccccc2)c1` (stereo not drawn) [ALPHA-CYPERMETHRIN], the mortality [5] is reported as 100%.
With `S=C1CCCC2=C1C(c1ccccc1)c1c(ccc3ccccc13)O2` (centres undefined) the EC50 [1] was 438 µg/mL (≈ 1280 µM), the EC50 [2] was 210 µg/mL (≈ 613 µM) and the mortality [3] was 30%. For the same compound, the inhibition [4] was 47%, the mortality [5] was 10% and the Activity [6] was 0%. For the same compound, the inhibition [7] was 22%, the Activity [8] was 10% and the EC50 [9] was 500 µg/mL (≈ 1460 µM). For the same compound, the Activity [10] was 50%, the mortality [11] was 40% and the EC50 [12] was 287 µg/mL (≈ 839 µM). The “growth inhibition (GI)” value [13] was 50%.
In the case of `O=[N+]([O-])c1ccc(C2C3=C(CCCC3=S)Oc3ccc4ccccc4c32)cc1` (centres undefined), the EC50 [1] is reported as 555 µg/mL (≈ 1430 µM), the EC50 [2] is reported as 212 µg/mL (≈ 547 µM) and the mortality [3] is reported as 70%. The inhibition [4] was 1%, the mortality [5] was 0% and the Activity [6] was 10%. For the same compound, the inhibition [7] was -1%, the EC50 [9] was 670 µg/mL (≈ 1730 µM) and the Activity [10] was 20%. The mortality [11] was 50%, the EC50 [12] was 358 µg/mL (≈ 923 µM) and the “growth inhibition (GI)” value [13] was 80%.
Compound `S=C1CCCC2=C1C(c1cccc(Cl)c1)c1c(ccc3ccccc13)O2` (centres undefined) has an EC50 [1] of 380 µg/mL (≈ 1010 µM), an EC50 [2] of 268 µg/mL (≈ 712 µM) and a mortality [3] of 60%. It also gave an inhibition [4] of 6%, a mortality [5] of 30% and an Activity [6] of 20%. For the same compound, the inhibition [7] was 2%, the Activity [8] was 10% and the EC50 [9] was 426 µg/mL (≈ 1130 µM). It also gave an Activity [10] of 40%, a mortality [11] of 30% and an EC50 [12] of 320 µg/mL (≈ 850 µM). The “growth inhibition (GI)” value [13] was 60%.
`CC1(C)CC(=S)C2=C(C1)Oc1ccc3ccccc3c1C2c1cccc(Br)c1` (centres undefined) showed an EC50 [1] of 475 µg/mL (≈ 1060 µM), an EC50 [2] of 321 µg/mL (≈ 714 µM) and a mortality [3] of 10%. It also gave an inhibition [4] of 15%, a mortality [5] of 30% and an Activity [6] of 50%. For the same compound, the inhibition [7] was 6%, the EC50 [9] was 478 µg/mL (≈ 1060 µM) and the Activity [10] was 0%. For the same compound, the mortality [11] was 50%, the EC50 [12] was 310 µg/mL (≈ 689 µM) and the “growth inhibition (GI)” value [13] was 100%.
`COc1ccc(C2C3=C(CC(C)(C)CC3=S)Oc3ccc4ccccc4c32)cc1` (centres undefined) gave an EC50 [1] of 478 µg/mL (≈ 1190 µM), an EC50 [2] of 406 µg/mL (≈ 1010 µM) and a mortality [3] of 10%. The inhibition [4] was 5%, the mortality [5] was 0% and the Activity [6] was 10%. For the same compound, the inhibition [7] was -4%, the Activity [8] was 20% and the EC50 [9] was 365 µg/mL (≈ 912 µM). The Activity [10] was 60%, the mortality [11] was 10% and the EC50 [12] was 279 µg/mL (≈ 697 µM). For the same compound, the “growth inhibition (GI)” value [13] was 40%.
Compound `CC1(C)CC(=S)C2=C(C1)Oc1ccc3ccccc3c1C2c1ccc(F)cc1` (centres undefined) has an EC50 [1] of 345 µg/mL (≈ 888 µM), an EC50 [2] of 199 µg/mL (≈ 511 µM) and a mortality [3] of 40%. The inhibition [4] was -3%, the mortality [5] was 10% and the inhibition [7] was 0%. The Activity [8] was 0%, the EC50 [9] was 358 µg/mL (≈ 922 µM) and the Activity [10] was 50%. For the same compound, the mortality [11] was 0%, the EC50 [12] was 260 µg/mL (≈ 670 µM) and the “growth inhibition (GI)” value [13] was 50%.
`COc1ccccc1C1C2=C(CC(C)(C)CC2=S)Oc2ccc3ccccc3c21` (centres undefined) gave an EC50 [1] of 484 µg/mL (≈ 1210 µM), an EC50 [2] of 418 µg/mL (≈ 1040 µM) and a mortality [3] of 30%. For the same compound, the inhibition [4] was 24%, the mortality [5] was 15% and the Activity [6] was 20%. The inhibition [7] was 6%, the Activity [8] was 10% and the EC50 [9] was 324 µg/mL (≈ 810 µM). The Activity [10] was 40%, the mortality [11] was 30% and the EC50 [12] was 336 µg/mL (≈ 838 µM). The “growth inhibition (GI)” value [13] was 60%.
